Screening results deposited in PubChem BioAssay by several laboratories.
Only some compounds are listed: those with a hit (about 12% of all), similar ones and a draw of the others.
CHOP inh = CHOP inhibition in unfolded protein response | inhibition, % at 10 µM | 220,000 compounds, 3.8% hits | CHO-K1 CHOP-promoter luciferase, tunicamycin-induced, 15-18 h | AID 2732;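 active = compounds that reduced the stress-induced luciferase reporter signal by more than about 70% of percent inhibition, limit read from the data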;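 note: 0% = tunicamycin plus vehicle and 100% = wells without tunicamycin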
PKD1 kinase inh = PKD1 (human) kinase inhibition. inhibition, % (concentration not given with the values). 200,000 compounds, 0.056% hits. PKD1 kinase fluorescence polarization assay. Q15139
Rad51 HR inh = Rad51 (human) homologous recombination inhibition; Q06609; hRad51 DNA strand exchange, fluorescence dequenching; inhibition, % at 10 µM; 200,000 compounds, 0.085% hits;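 active = inhibition above 40% at the single screening dose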;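 note: 0% = DMSO control wells and 100% = blanks with heterologous ssDNA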
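System: hRad51 filaments on single-stranded DNA; reagent: Fluorescein- and BHQ1-tagged 47-mer duplex; compound dosing: one concentration, 10 µM final; timing: filaments 15 min 37 °C, then compound 30 min; measured by: fluorescein emission 520 nm, excitation 485 nm; benchmarks: per-plate controls and blanks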
Wee1 degr inh = inhibitors of human Wee1 degradation. P30291. HeLa Luc-Wee1K328M stability, luciferase luminescence; 100% = proteasome inhibitor MG132 effect. reporter increase, % at 5 µM. 220,000 compounds, 1.2% hits. AID 1321;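 active = activation above the mean of all tested compounds plus 3 SD, set per screening run, cut at about 8.8% in these data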;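 note: cells exposed to compound for 20 h before luminescence read; 0% = DMSO alone and 100% = MG132 at 30 µM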
Target sequence (P30291 whole entry K328M): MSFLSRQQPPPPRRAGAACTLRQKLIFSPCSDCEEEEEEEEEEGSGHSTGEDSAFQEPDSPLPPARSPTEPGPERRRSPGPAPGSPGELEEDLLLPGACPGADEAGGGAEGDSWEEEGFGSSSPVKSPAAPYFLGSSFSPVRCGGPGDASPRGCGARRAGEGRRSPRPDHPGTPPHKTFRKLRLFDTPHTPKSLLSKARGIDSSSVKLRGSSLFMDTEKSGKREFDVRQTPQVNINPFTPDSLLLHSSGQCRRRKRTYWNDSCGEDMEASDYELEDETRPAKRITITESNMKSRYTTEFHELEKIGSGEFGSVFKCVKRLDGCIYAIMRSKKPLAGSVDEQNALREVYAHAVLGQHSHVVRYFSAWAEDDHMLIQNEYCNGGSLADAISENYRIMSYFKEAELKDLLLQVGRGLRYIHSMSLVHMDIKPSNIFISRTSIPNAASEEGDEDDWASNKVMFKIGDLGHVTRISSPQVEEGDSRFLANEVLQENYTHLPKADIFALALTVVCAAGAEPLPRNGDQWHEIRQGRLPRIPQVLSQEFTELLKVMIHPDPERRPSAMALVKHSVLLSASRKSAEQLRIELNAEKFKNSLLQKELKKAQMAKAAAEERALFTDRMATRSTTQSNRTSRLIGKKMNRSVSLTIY
Lmaj promast = reduces viability of Leishmania major promastigotes. resazurin fluorescence viability. inhibition, % at 10 µM. 200,000 compounds, 9% hits. AID 1063;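 note: promastigotes grown with compound for 44 hours at 28 °C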
Arbovirus inh = blocks arbovirus infection | arbovirus infection cell-based antiviral screen | inhibition, % at 10 µM | 200,000 compounds, 0.37% hits; in the data active = inhibition above about 30%
* hit, by the source's call; . = not tested or not shown. Cut-off read from the data, not from the text of the source, unless noted: active = inhibition above about 50%; inactive = the rest.

SMILES | CHOP inh | PKD1 kinase inh | Rad51 HR inh | Wee1 degr inh | Lmaj promast | Arbovirus inh
O=C(NC(=S)Nc1ccc(N2CCOCC2)c(Cl)c1)C(c1ccccc1)c1ccccc1 | 24 | -2 | -6 | 1 | 13 | -7
CCOC(=O)c1ccc(N=c2sc(C(=O)OC)cc(=O)n2CCCN2CCOCC2)cc1 | 42 | -13 | 1 | -1 | 100* | 2
CC(C)(C)c1nc2sc3c(c2c(=O)o1)CCCC3 | 79* | 5 | -4 | -2 | -3 | 12
Cc1ccnn1CC(=O)N/N=C/c1ccc([N+](=O)[O-])s1 | -16 | . | 20 | -1 | . | .
O=C(O)c1ccc(CNCc2ccc(F)cc2)cc1 | -10 | -12 | 1 | 1 | -5 | -4
COc1ccc2nc(NC(=O)C3CCN(S(=O)(=O)c4cccnc4)CC3)sc2c1 | 43 | -20 | 0 | 0 | 54* | 2
C/C(=N\Nc1nc2ccccc2[nH]1)c1ccc2c(c1)OCO2 | 1 | 4 | 9 | 1 | 101* | 36*
CN1CCN(CCCNC(=O)c2cc3c(-c4ccc(Cl)cc4)nn(C)c3s2)CC1 | -6 | -10 | 3 | 0 | 100* | -27
Oc1ccccc1Nc1nc(NCc2ccco2)c2ccccc2n1 | 18 | . | . | -3 | . | .
Cc1cc(NC(=O)COC(=O)c2n[nH]c3ccccc23)no1 | 9 | -4 | 3 | 5 | 4 | -5
COc1ccc(NC(=O)Nc2cccc(OC)c2)cc1 | . | -5 | 2 | 0 | 8 | 3
CC(C)(C)c1ccc(C(=O)Nc2ccc(NC(=O)c3ccco3)cc2)cc1 | 73* | -6 | 16 | 0 | -7 | -12
COc1ccc(OC)c(NC(=O)c2ccc(-c3cccs3)cc2)c1 | 3 | -1 | 22 | -1 | 0 | -1
CC(=O)/C(N=Nc1nc2c([nH]1)c(=O)n(C)c(=O)n2C)=C(\C)O | -1 | . | . | -2 | . | .
CC(c1ccco1)N(C(=O)c1ccc(F)cc1)c1ccccn1 (configuration not stated) | -18 | 4 | -1 | 1 | -8 | 9
Cc1ccc(C(=O)N2CCN(C(=O)c3ccc(C)cc3)C2)cc1 | 20 | -3 | 7 | -1 | 1 | 1
CCN1C(=O)/C(=C2/Sc3ccccc3N2CC)S/C1=N\c1ncn[nH]1 | 1 | 6 | -92 | -3 | 36 | -14
CCc1ccc(Nc2ncc3c(n2)CC(C)CC3=O)cc1 (configuration not stated) | 73* | 2 | -4 | -1 | -7 | -4
COc1ccc2cc3cc(C(=O)NCCCN4CCOCC4)oc3nc2c1 | -11 | -3 | 1 | 1 | 98* | 4
COC(=O)c1cc(=O)n(CCc2ccc(OC)cc2)c(=Nc2ccc(F)c(Cl)c2)s1 | -34 | 7 | 5 | 0 | 100* | -45
CC(=O)c1ccc(NC(=O)Nc2ccc(Cl)cc2)cc1 | 78* | 2 | -2 | 1 | 0 | 12
O=C(CSc1ccc(-c2ccncc2)nn1)N1CCN(c2ccccc2)CC1 | 4 | -4 | 15 | -2 | 20 | -1
CC(C)=CCN1CCN(CCC2=C(C)CCCC2(C)C)CC1CCO (configuration not stated) | 9 | 8 | 5 | -3 | 80* | 20
CC(=O)C1=C(c2ccccc2)NC(=O)NC1c1ccccc1OCC(=O)NCc1ccccc1 (configuration not stated) | -12 | -12 | . | 4 | -2 | 5
NNc1ncnc2scc(-c3ccc(Cl)cc3)c12 | 17 | 6 | 19 | -2 | 68* | -24
SMILES | CHOP inh | PKD1 kinase inh | Rad51 HR inh | Wee1 degr inh | Lmaj promast | Arbovirus inh
Cc1cc(N2CCCC2=O)cc(C)c1S(=O)(=O)NCCOc1ccc(C(C)(C)C)cc1 | 78* | -4 | -3 | 4 | 6 | -13
CC(=O)c1cnc2c(-c3cccc(Br)c3)cnn2c1C | 37 | -12 | 1 | -2 | 88* | -3
O=C(NCc1ccc(Cl)cc1)c1ccc2nc[nH]c2c1 | 14 | 3 | -2 | -2 | 50 | -32
COc1ccc(-n2c(N)c(C(=O)NCc3ccco3)c3nc4ccccc4nc32)cc1 | -10 | 5 | 1 | -1 | 5 | 3
CCOC(=O)/C(C#N)=C/c1cc2ccccc2nc1N1CCCCC1 | 26 | -2 | -71 | 2 | 88* | 19
COc1ccc(CCn2c(C)c(C(C)=O)c(C(C)=O)c2C)cc1OC | -21 | 4 | -10 | 0 | -3 | 18
CCN(c1cccc(C)c1)c1nc2ccsc2c(=O)s1 | 73* | -6 | -7 | 0 | 2 | 2
FC(F)(F)c1cc(-c2ccccc2)nc(NCc2cccs2)n1 | 75* | -9 | 18 | -4 | -6 | -28
CC(C)CC(NC(N)=O)C(=O)OCC(=O)N(Cc1ccccc1)Cc1ccccc1 (configuration not stated) | 6 | 0 | . | 2 | 1 | 5
Cc1cccc(C)c1NC(=O)CSc1cc(C(=O)c2nccn2C)c2ccccc2n1 | 8 | 1 | -4 | 0 | 5 | 1
Cc1c(O)cc2n(c1=O)-c1ccccc1C2(C)C | 10 | -10 | 3 | -2 | 10 | 2
CC(=O)Nc1nc(SCC(=O)NCc2ccc(F)cc2)[nH]c(=O)c1NC(=O)c1cccs1 | -8 | 2 | 3 | -3 | -9 | 5
Cc1ccc(NC(=O)CSc2nccn2C)cc1S(=O)(=O)N1CCOCC1 | 25 | -4 | 6 | -1 | 57* | 8
O=C(C1CCN(c2nnc(-n3cccc3)s2)CC1)N1CCN(c2cccc(C(F)(F)F)c2)CC1 | 77* | -4 | 9 | -1 | -2 | -6
CC(C)(C)NC(=O)C(c1ccncc1)N(Cc1ccco1)C(=O)c1ccc(-c2ccccc2)[nH]1 (configuration not stated) | -128 | 0 | -1 | 6 | 74* | 0
Cn1c(=NC(=O)c2cccc([N+](=O)[O-])c2)sc2ccccc21 | 73* | -1 | -32 | 0 | -7 | -7
COc1ccc(N2CCN(C(=O)CC(NC(N)=O)c3cccc(Oc4ccccc4)c3)CC2)cc1 (configuration not stated) | 52 | -7 | 4 | -1 | 100* | 1
CCOC(=O)N1CCC(NCCNC(=O)c2ccc(Cl)cc2)CC1 | 7 | -1 | -4 | -1 | 91* | 3
Cc1cccnc1NC(=S)NC(=O)c1cncc(Br)c1 | 37 | -9 | 6 | -5 | -5 | -3
Cc1nnc(N/N=C/c2ccc([N+](=O)[O-])cc2)n1N | -2 | 3 | . | 5 | 11 | -5
CC(=O)c1c(COC(=O)c2ccccc2Cl)nc2ccccc2[n+]1[O-] | 4 | . | 8 | 1 | . | .
Cc1ccc(OCC(=O)Sc2ccc(C)cc2)cc1 | 53 | 6 | -2 | -3 | -11 | 3
